Experimental data: PMC9946004 (Infection and Drug Resistance, 2023)
In brackets after ≈: the same amount, converted by molar mass.

Legend:
Assay in all cases: MIC by broth microdilution
Assay type in all cases: cell-based
Conditions in all cases: Staphylococcus aureus
[1] = system: S. aureus 18-W26-14 (MRSA)
Outline: (§1)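 Broth microdilution per CLSI 2018 in Mueller–Hinton broth, in triplicate. Inoculum was 5×10^5 CFU/mL, incubated 20 h at 37 °C. MIC was the lowest concentration with no visible growth. ATCC29213 served as the quality-control strain.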

S. aureus ATCC29213 = system: S. aureus ATCC29213
Outline: as §1

[2] = system: S. aureus 18-W27-73 (MRSA)
Outline: as §1

MIC [1] [µg/mL]	MIC (S. aureus ATCC29213) [µg/mL]	MIC [2] [µg/mL]	SMILES
4 (≈ 11.9 µM)	2 (≈ 5.93 µM)	2 (≈ 5.93 µM)	CC(=O)NC[C@H]1CN(c2ccc(N3CCOCC3)c(F)c2)C(=O)O1 [Linezolid, linezolid]
2 (≈ 1.38 µM)	1 (≈ 0.69 µM)	1 (≈ 0.69 µM)	CN[C@H](CC(C)C)C(=O)N[C@H]1C(=O)N[C@@H](CC(N)=O)C(=O)N[C@H]2C(=O)N[C@H]3C(=O)N[C@H](C(=O)N[C@H](C(=O)O)c4cc(O)cc(O)c4-c4cc3ccc4O)[C@H](O)c3ccc(c(Cl)c3)Oc3cc2cc(c3O[C@@H]2O[C@H](CO)[C@@H](O)[C@H](O)[C@H]2O[C@H]2C[C@](C)(N)[C@H](O)[C@H](C)O2)Oc2ccc(cc2Cl)[C@H]1O [Vancomycin, vancomycin]
